Measured values reported in ChEMBL document CHEMBL1130423, “Design, synthesis, and biological evaluation of new growth inhibitors of Trypanosoma cruzi (epimastigotes)” (J Med Chem, 1997).

system: Trypanosoma cruzi; experiment: Inhibitory concentration against Trypanosoma cruzi (epimastigotes); format: functional, organism-based
Procedure, shortened: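 T. cruzi epimastigotes (Y strain) grown at 28 °C in brain-heart infusion (37 g/L) medium with hemin chlorohydrate (20 mg/L) and 10% newborn calf serum. Initial inoculum 2-3 × 10^6 cells/mL, counted in a Neubauer chamber. Each drug tested at four concentrations with a drug-free control per group. Growth read as absorbance at 600 nm against medium blank. Percent inhibition taken from the start-to-end absorbance change relative to control.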

Q: For `COc1ccc(OCCOC2CCCCO2)cc1` (stereo not given), which IC50 is on record?
A: Its IC50 is 218 µM.

Q: How did the IC50 turn out when `CC(C)=CCC/C(C)=C/CC/C(C)=C/COC1CCCCO1` (stereo not given) was run?
A: The IC50 was 78 µM.

Q: Which IC50 does the source give for `c1ccc(Oc2ccc(OCCOC3CCCCO3)cc2)cc1` (stereo not given) here?
A: Its IC50 is 138 µM.

Q: With `CCNC(=O)OCC(O)COc1ccc(Oc2ccccc2)cc1` (stereo not given) as the molecule, how does the IC50 read?
A: The IC50 was 233 µM.

Q: Which IC50 does the source give for `C=COC(=O)OC(C)COc1ccc(Oc2ccccc2)cc1` (stereo not given) here?
A: The IC50 was greater than 240 µM.

Q: For `C=COC(=O)OCCCOc1ccc(Oc2ccccc2)cc1`, which IC50 is on record?
A: The IC50 was 260 µM.

Q: With `OC(c1ccccc1)c1ccc(OCCOC2CCCCO2)cc1` (stereo not given) as the molecule, how does the IC50 read?
A: The IC50 was greater than 500 µM.

Q: How did the IC50 turn out when `CCSC(=O)OC/C=C(\C)CC/C=C(\C)CCC1OC1(C)C` (stereo not given) was run?
A: The IC50 was 210 µM.

Q: Which IC50 does the source give for `COc1ccc(OCCO)cc1` here?
A: The IC50 was greater than 500 µM.

Q: With `CCNC(=O)OCCOc1ccc(OC)cc1` as the molecule, how does the IC50 read?
A: Its IC50 is greater than 300 µM.

Q: With `C=CCOc1ccc(C(=O)c2ccccc2)cc1` as the molecule, how does the IC50 read?
A: The IC50 was 129 µM.

Q: With `CCNC(=O)OCCOc1ccc(C(=O)c2ccccc2)cc1` as the molecule, how does the IC50 read?
A: The IC50 was greater than 300 µM.

Q: Which IC50 does the source give for `CCNC(=O)OC/C=C(\C)CC/C=C(\C)CCC=C(C)C` here?
A: The IC50 was 147 µM.

Q: For `OCC(O)COc1ccc(Oc2ccccc2)cc1` (stereo not given), which IC50 is on record?
A: Its IC50 is 270 µM.

Q: `COc1ccc(OCCCOC2CCCCO2)cc1` (stereo not given) was tested. Which IC50 did it give?
A: The IC50 was greater than 300 µM.

Q: Which IC50 does the source give for `CCNC(=O)OC/C=C(\C)CCC=C(C)C` here?
A: The IC50 was 176 µM.

Q: How did the IC50 turn out when `O=C(c1ccccc1)c1ccc(OCCO)cc1` was run?
A: The IC50 was greater than 400 µM.

Q: With `C=COC(=O)OC/C=C(\C)CC/C=C(\C)CCC=C(C)C` as the molecule, how does the IC50 read?
A: Its IC50 is greater than 500 µM.

Q: Which IC50 does the source give for `OC(COc1ccc(Oc2ccccc2)cc1)COC1CCCCO1` (stereo not given) here?
A: Its IC50 is 142 µM.

Q: With `CC(C)=CCC/C(C)=C/COC1CCCCO1` (stereo not given) as the molecule, how does the IC50 read?
A: The IC50 was 68 µM.

Q: For `O=C(c1ccccc1)c1ccc(OCCOC2CCCCO2)cc1` (stereo not given), which IC50 is on record?
A: Its IC50 is 268 µM.

Q: With `CCNC(=O)OC(C)COc1ccc(OC)cc1` (stereo not given) as the molecule, how does the IC50 read?
A: The IC50 was greater than 350 µM.

Q: For `COc1ccc(OCC(C)O)cc1` (stereo not given), which IC50 is on record?
A: The IC50 was greater than 500 µM.

Q: How did the IC50 turn out when `CCNC(=O)OCCCOc1ccc(OC)cc1` was run?
A: Its IC50 is greater than 350 µM.

Q: `C=CCOc1ccc(OC)cc1` [1-allyloxy-4-methoxybenzene] was tested. Which IC50 did it give?
A: The IC50 was 209 µM.
